Experimental data taken from ChEMBL document CHEMBL1125728, “Dopamine autoreceptor agonists as potential antipsychotics. 2. (Aminoalkoxy)-4H-1-benzopyran-4-ones” (J Med Chem, 1991).
Active and inactive are the calls of the source. The calls are words filed in the database; no cut-off is given here.

Key:
[1] = biological target: Dopamine receptor (Rattus norvegicus) (UniProt P25115+P19020+P30729+P18901+P61169); assay: Inhibitory binding activity against dopamine receptor in rat striatal membranes using [3H]HAL as the radioligand.; assay type: cell membranes; parameters: concentration or dose not given beside the values; settings: Striatum; Membrane; concentration not given here
Procedure, shortened: (§1)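 [3H]Haloperidol displacement from rat striatal DA receptors, run in duplicate. IC50 obtained by nonlinear regression from four to five concentrations.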

Rattus norvegicus [2] = assay: Compound tested for % reversal of DOPA accumulation at an intraperitoneal dose of 30 mg/kg. Negative value in parenthesis indicates further % increase in DOPA levels over GBL-induced increase.; assay type: functional
Procedure, shortened: (§2)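 Rats dosed 1 h before sacrifice, with GBL (750 mg/kg ip) at 30 min and NSD 1015 (100 mg/kg ip) at 25 min before sacrifice. Striatal DOPA measured by HPLC with electrochemical detection. Value is percent reversal of the GBL-induced DOPA rise.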

Dopamine receptor = assay: Compound was tested for inhibitory binding activity against Dopamine receptor in rat striatal membranes using [3H]HAL as the radioligand.; assay type: cell membranes, Striatum, Membrane; procedure, shortened: as §1
Mus musculus [3] = assay: Inhibition of mouse intraperitoneally.; assay type: functional; settings: ip
Procedure, shortened: (§3)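 Inhibition of exploratory locomotor activity, scored together with motor coordination (ataxia). ED50 generated from four to five doses, with 5–12 animals per dose.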

Rattus norvegicus [4] = assay: Compound tested for % inhibition of DA neuronal firing at an intraperitoneal dose of 2.5 mg/kg.; assay type: functional; settings: ip
Rattus norvegicus [5] = assay: Compound tested for % reversal of DOPA accumulation at an intraperitoneal dose of 30 mg/kg.; assay type: functional; procedure, shortened: as §2
Rattus norvegicus [6] = assay: Inhibition of rat locomotor activity after being administered perorally.; assay type: functional; settings: po; procedure, shortened: as §3
Rattus norvegicus [7] = assay: Compound tested for % reversal of DOPA accumulation at an intraperitoneal dose of 30 mg/kg; Inactive; assay type: functional, organism-based; parameters: dose 30 mg/kg; procedure, shortened: as §2
Rattus norvegicus [8] = assay: Percentage of rats showing signs of stereotyped behavior at 15 mg/kg peroral dose and followed 1 hr later by 10 mg/kg sc of SKF-38393 and animals observed for 60 min postdose before being; assay type: functional
Procedure, shortened: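 Part 2: oral dose given to naive rats, six per dose, followed 1 h later by SKF 38393 (10 mg/kg sc). Stereotypy (repetitive rearing, head-swaying, sniffing, licking, gnawing lasting ≥5 s) rated over 60 min. Reported as percent of rats affected.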

Rattus norvegicus [9] = assay: Percentage of rats showing signs of stereotyped behavior at 30 mg/kg peroral dose and animals observed for 60 min postdose.; assay type: functional; settings: route oral
Rattus norvegicus [10] = assay: Percentage of rats showing signs of stereotyped behavior at 30 mg/kg peroral dose and followed 1 hr later by 10 mg/kg sc of SKF-38393 and animals observed for 60 min postdose before being; assay type: functional
Procedure, shortened: (§4)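 Naive rats, six per dose, received compound, then SKF 38393 (10 mg/kg sc) 1 h later. They were rated for repetitive rearing, head-swaying, sniffing, licking and gnawing of at least 5 s duration. Result given as the percentage of rats showing stereotypy.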

Rattus norvegicus [11] = assay: Compound tested for its effective dose to inhibit rat locomotor activity after sc administration of the compound.; assay type: functional
Procedure, shortened: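 Rats dosed sc, with locomotor activity recorded for 30 min immediately after dosing. ED50 generated from four to five doses using 5–12 animals per dose, reported with ±95% confidence limits.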

Rattus norvegicus [12] = assay: Compound tested for its effect on reversal of 6-OHDA induced depression in rats after sc administration.; assay type: functional
Procedure, shortened: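 Rats lesioned at least 1 month earlier with 6-OHDA (20 μg icv) plus pargyline (50 mg/kg ip) and desipramine (25 mg/kg ip), giving about 90% brain DA depletion. Drug given sc, then locomotor activity recorded for 30 min from dosing. ED200 estimated from three or four doses, six rats per dose.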

Rattus norvegicus [13] = assay: Compound was tested for inhibition of […] locomotor activity after being administered perorally.; assay type: functional; settings: po
Procedure, shortened: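 Mice dosed orally and scored for inhibition of exploratory locomotor activity, with motor coordination (ataxia) also checked. ED50 generated from four to five doses using 5–12 animals per dose.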

Rattus norvegicus [14] = assay: Effect on DOPA accumulation level at an intraperitoneal dose of 0.5 mg/kg in rat; assay type: functional
[15] = Compound was tested for its inhibition of Sidman avoidance after peroral administration in Squirrel monkeys.; assay type: functional; settings: po
Procedure, shortened: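 Sidman avoidance in mature squirrel monkeys, oral dosing. ED50 ± SEM generated from three doses, four animals per dose.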

[16] = Compound tested for its liability for extrapyramidal side effects (EPS) in terms of no. of animals showing signs of EPS/no. of animals tested upon peroral administration at a dose of 2.5 mg/Kg; 3/3; assay type: functional
Rattus norvegicus [17] = assay: Percentage of rats showing signs of stereotyped behavior at 30 mg/kg subcutaneous dose and animals observed for 30 min postdose.; assay type: functional
Rattus norvegicus [18] = assay: Percentage of rats showing signs of stereotyped behavior at 30 mg/kg subcutaneous dose and followed 1 hr later by 10 mg/kg sc of SKF-38393 and animals observed for 30 min postdose before being; assay type: functional; procedure, shortened: as §4
Rattus norvegicus [19] = assay: Effect on DOPA accumulation level at an intraperitoneal dose of 30 mg/kg in rat.; assay type: functional
Rattus norvegicus [20] = assay: Percentage of rats showing signs of stereotyped behavior at 0.3 mg/kg subcutaneous dose and animals observed for 60 min postdose.; assay type: functional
Mus musculus [21] = assay: Compound was tested for inhibition of mouse locomotor activity after being administered intraperitoneally.; settings: ip
Rattus norvegicus [22] = assay: Percentage of rats showing signs of stereotyped behavior at 110 mg/kg peroral dose and animals observed for 60 min postdose.; assay type: functional; settings: route oral
Rattus norvegicus [23] = assay: Percentage of rats showing signs of stereotyped behavior at 55 mg/kg peroral dose and followed 1 hr later by 10 mg/kg sc of SKF-38393 and animals observed for 60 min postdose before being; assay type: functional; procedure, shortened: as §4

O=c1ccoc2cc(OCCCN3CCN(c4cccc(Cl)c4)CC3)ccc12
inhibition [1]: 35%
Reversal (Rattus norvegicus [2]): -26%

O=c1ccoc2ccc(OCCCCN3CCN(c4ncccn4)CC3)cc12
IC50 (Dopamine receptor): 349 nM
ED50 (Mus musculus [3]): 3.6 mg/kg
inhibition in vivo at 2.5 mg/kg (Rattus norvegicus [4]): 100%
Reversal (Rattus norvegicus [5]): 100%
ED50 (Rattus norvegicus [6]): 8.2 mg/kg

O=c1ccoc2cc(OCCCCN3CCN(c4ccccc4)CC3)ccc12
inhibition [1]: 74%
Reversal (Rattus norvegicus [5]): 63%

Cc1cccc(N2CCN(CCCOc3ccc4c(=O)ccoc4c3)CC2)c1C
inhibition [1]: 0%

COc1ccc(N2CCN(CCCOc3ccc4c(=O)ccoc4c3)CC2)cc1
inhibition [1]: 25%

CCN(CCCOc1ccc2c(=O)ccoc2c1)CCCc1ccccc1
inhibition [1]: 26%
ED50 (Mus musculus [3]): > 30 mg/kg

Cc1ccccc1N1CCN(CCCOc2ccc3c(=O)ccoc3c2)CC1
inhibition [1]: 29%
% reversal (Rattus norvegicus [7]): inactive
ED50 (Rattus norvegicus [6]): > 30 mg/kg

Cc1ccc(N2CCN(CCCOc3ccc4c(=O)ccoc4c3)CC2)cc1C
inhibition [1]: 41%
Reversal (Rattus norvegicus [5]): -29%

O=c1ccoc2cc(OCCCN3CCN(Cc4ccccc4)CC3)ccc12
inhibition [1]: 31%
ED50 (Mus musculus [3]): > 30 mg/kg

O=c1ccoc2cc(OCCCN3CCc4[nH]c5ccc(F)cc5c4C3)ccc12
ED50 (Mus musculus [3]): 7.5 mg/kg
Reversal (Rattus norvegicus [5]): -44%
ED50 (Rattus norvegicus [6]): 5.5 mg/kg

O=c1ccoc2ccc(OCCCCN3CCN(c4ccccc4)CC3)cc12
inhibition [1]: 73%
Animals (Rattus norvegicus [8]): 0%
Animals (Rattus norvegicus [9]): 0%
inhibition in vivo at 2.5 mg/kg (Rattus norvegicus [4]): 94%
Reversal (Rattus norvegicus [5]): 84%

C1=C(c2ccccc2)CCN(CCCCc2c[nH]c3ccccc23)C1
ED50 (Mus musculus [3]): 0.1 mg/kg
Animals (Rattus norvegicus [9]): 0%
Animals (Rattus norvegicus [10]): 0%
ED50 (Rattus norvegicus [11]): 4.69 mg/kg
ED200 (Rattus norvegicus [12]): 0.29 mg/kg
ED50 (Rattus norvegicus [13]): 4.8 mg/kg

O=c1ccoc2cc(OCCCN3CCN(c4cccc(O)c4)CC3)ccc12
inhibition [1]: 29%

O=c1ccoc2cc(OCCCN3CCC(c4ccccc4)CC3)ccc12
inhibition [1]: 40%

O=C(CCCN1CCC(O)(c2ccc(Cl)cc2)CC1)c1ccc(F)cc1 [HALOPERIDOL]
DOPA level (Rattus norvegicus [14]): 2.72 µg/g

O=c1ccoc2cc(OCCCN3CCc4ccccc4C3)ccc12
inhibition [1]: 50%
ED50 (Mus musculus [3]): 30 mg/kg

O=c1ccoc2cc(OCCCN3CCN(c4ccccc4Cl)CC3)ccc12
inhibition [1]: 59%

CSc1ccc2c(c1)N(CCC1CCCCN1C)c1ccccc1S2 (configuration not stated) [THIORIDAZINE]
ED50 [15]: 3.9 mg/kg
EPS [16]: 3

CCCN1CCCC(c2ccccc2)C1 (single isomer, unassigned; (+))
Animals (Rattus norvegicus [17]): 16%
Animals (Rattus norvegicus [18]): 100%
ED50 (Rattus norvegicus [11]): 3 mg/kg
ED200 (Rattus norvegicus [12]): 0.48 mg/kg

O=C1CN(CCCOc2ccc3c(=O)ccoc3c2)CC(=O)N1c1ccccc1
inhibition [1]: 0%
ED50 (Mus musculus [3]): > 30 mg/kg

O=c1ccoc2cc(OCCCN3CCc4c(oc5ccccc45)C3)ccc12
inhibition [1]: 8%
ED50 (Mus musculus [3]): 13.5 mg/kg
Reversal (Rattus norvegicus [5]): 29%
ED50 (Rattus norvegicus [6]): > 30 mg/kg

O=c1ccoc2cc(OCCCN3CCN(c4ccc(F)cc4)CC3)ccc12
inhibition [1]: 24%
DOPA level (Rattus norvegicus [19]): 1.36 µg/g
Reversal (Rattus norvegicus [2]): -42%

Cc1ccc(N2CCN(CCCOc3ccc4c(=O)ccoc4c3)CC2)cc1
inhibition [1]: 36%
% reversal (Rattus norvegicus [7]): inactive

O=c1ccoc2cc(OCCCN3CCC=C(c4ccccc4)C3)ccc12
IC50 (Dopamine receptor): 243 nM
ED50 (Mus musculus [3]): 30.3 mg/kg

CN1CCc2cccc3c2[C@H]1Cc1ccc(O)c(O)c1-3 [APOMORPHINE]
ED50 (Mus musculus [3]): 6.4 mg/kg
Animals (Rattus norvegicus [20]): 100%
ED50 (Rattus norvegicus [11]): 0.03 mg/kg
ED200 (Rattus norvegicus [12]): 0.005 mg/kg
inhibition in vivo at 2.5 mg/kg (Rattus norvegicus [4]): 100%
Reversal (Rattus norvegicus [5]): 104%
ED50 (Mus musculus [21]): > 30 mg/kg

O=c1ccoc2cc(OCCCN3CCN(c4ccc(Cl)c(Cl)c4)CC3)ccc12
inhibition [1]: 23%
ED50 (Mus musculus [3]): 14 mg/kg

O=c1ccoc2cccc(OCCCN3CCN(c4ccccc4)CC3)c12
inhibition [1]: 9%
% reversal (Rattus norvegicus [7]): inactive
ED50 (Rattus norvegicus [6]): > 30 mg/kg

O=c1ccoc2cc(OCCCN3CC=C(c4ccccc4)CC3)ccc12
Animals (Rattus norvegicus [22]): 0%
Animals (Rattus norvegicus [23]): 0%
inhibition in vivo at 2.5 mg/kg (Rattus norvegicus [4]): 90%
Reversal (Rattus norvegicus [5]): 54%
ED50 (Rattus norvegicus [6]): 5.5 mg/kg

COc1ccccc1N1CCN(CCCOc2ccc3c(=O)ccoc3c2)CC1
inhibition [1]: 48%

O=c1ccoc2cc(OCCCN3CCN(c4ccccc4)CC3)ccc12
inhibition [1]: 20%
inhibition in vivo at 2.5 mg/kg (Rattus norvegicus [4]): 68%
Reversal (Rattus norvegicus [5]): 56%

Cc1cccc(N2CCN(CCCOc3ccc4c(=O)ccoc4c3)CC2)c1
inhibition [1]: 38%
% reversal (Rattus norvegicus [7]): inactive

Nc1cccc(OCCCN2CCN(c3ccccc3)CC2)c1
ED50 (Mus musculus [3]): 1.3 mg/kg

O=c1ccoc2cc(OCCCN3CCN(c4cnccn4)CC3)ccc12
inhibition [1]: 17%
ED50 (Mus musculus [3]): 26.3 mg/kg

O=c1ccoc2cc(OCCCN3CCCN(c4ccccc4)CC3)ccc12
IC50 (Dopamine receptor): 884 nM
ED50 (Mus musculus [3]): > 30 mg/kg

O=c1ccoc2cc(OCCCN3CCN(c4ncccn4)CC3)ccc12
inhibition [1]: 0%
ED50 (Mus musculus [3]): 12.4 mg/kg
ED50 (Rattus norvegicus [6]): 15.6 mg/kg

O=c1ccoc2cc(OCCCN3CCN(c4ccc(Cl)cc4)CC3)ccc12
inhibition [1]: 10%
% reversal (Rattus norvegicus [7]): inactive
